Assay [1] deals with Toll-like receptor 2 (Mus musculus) (UniProt Q9QUN7). Briefly: Induction of TLR2-mediated mouse spleen B cells proliferation assessed as [3H]thymidin uptake at 0.16 ug/ml after 72 hrs in the presence of antagonist anti-TLR2 antibody treated 25 mins after anti-TLR2 antibody challenge. It counts as functional, tissue-based.
The target is the same in assay [2]. Briefly: Induction of TLR2-mediated mouse spleen B cells proliferation assessed as [3H]thymidin uptake at 0.02 ug/ml after 72 hrs. A digest of the protocol:
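Purified mouse spleen B cells cultured with analogs at indicated concentrations for 72 h; proliferation by [3H]-thymidine uptake. Stimulation index = mean cpm stimulated / mean cpm unstimulated; mean SI ± SD of three independent experiments, each in triplicate.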

Assay [3] shares this target. The assay can be described thus: Induction of TLR2-mediated mouse D1 dendritic cells maturation assessed as expression of CD54 and CD86 activation markers at 0.5 ug/ml to 5 ug/ml after 24 hrs by flow cytometry in the presence of polymyxin B. The format is cell-based.
Assay [4] shares this target. Briefly: Induction of TLR2-mediated mouse D1 dendritic cells maturation assessed as expression of CD54 and CD86 activation markers at 0.5 ug/ml after 24 hrs by flow cytometry in the presence of antagonist anti-TLR2 antibody treated 25 mins after anti-TLR2 antibody challenge.

Calls of active or inactive are those of the source. The calls are words filed in the database; no cut-off is given here.

Sequence of Toll-like receptor 2 (Mus musculus) (Q9QUN7 whole entry): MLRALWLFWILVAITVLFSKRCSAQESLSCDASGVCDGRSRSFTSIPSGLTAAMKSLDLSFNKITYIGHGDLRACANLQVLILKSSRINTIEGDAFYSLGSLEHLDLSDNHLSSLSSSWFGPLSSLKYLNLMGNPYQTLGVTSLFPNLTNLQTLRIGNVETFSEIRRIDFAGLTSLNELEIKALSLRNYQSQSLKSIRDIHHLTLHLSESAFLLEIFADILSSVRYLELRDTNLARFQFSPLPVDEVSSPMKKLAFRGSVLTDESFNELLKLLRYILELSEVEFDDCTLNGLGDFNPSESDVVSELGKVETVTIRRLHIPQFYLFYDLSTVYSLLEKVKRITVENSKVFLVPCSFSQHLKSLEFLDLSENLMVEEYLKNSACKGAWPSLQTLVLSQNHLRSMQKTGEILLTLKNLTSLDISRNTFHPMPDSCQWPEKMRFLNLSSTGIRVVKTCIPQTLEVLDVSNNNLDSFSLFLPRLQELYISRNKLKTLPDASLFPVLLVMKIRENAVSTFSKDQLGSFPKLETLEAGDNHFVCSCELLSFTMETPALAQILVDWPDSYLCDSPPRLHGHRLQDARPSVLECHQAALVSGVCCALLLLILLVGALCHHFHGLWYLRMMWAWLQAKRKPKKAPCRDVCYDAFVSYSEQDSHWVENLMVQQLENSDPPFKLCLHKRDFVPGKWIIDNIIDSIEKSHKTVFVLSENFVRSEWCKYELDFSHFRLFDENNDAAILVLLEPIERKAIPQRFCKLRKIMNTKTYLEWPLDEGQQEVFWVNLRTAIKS

With `CCCCCCCCCCCCCCCC(=O)OC[C@H](CSC[C@H](N)C(=O)N[C@@H](C)C(=O)NCC(=O)NCCOCCOCCOCCOCCOCCOCCOCCOCCOCCOCCOCCOCCOCCOCCOCCOCCOCCOCCOCCOCCOCCOCCOCCOCCOCCOCCOCCOCCOCCOCCOCCOCCOCCOCCOCCOCCOCCOCCOCCOCCOCCOCCOCCOCCOC)OC(=O)CCCCCCCCCCCCCCC`, the outcome in assay [1] and in assay [4] was inactive. The outcome in assay [2] and in assay [3] was Active.
Consider `CCCCCCCCCCCCCCCC(=O)OC[C@H](CSC[C@H](NC(=O)COCCOCCOCCOCCOCCOCCOCCOCCOCCOCCOCCOCCOCCOCCOCCOCCOCCOCCOCCOCCOCCOCCOCCOCCOCCOCCOCCOCCOCCOCCOCCOCCOCCOCCOCCOCCOCCOCCOCCOCCOCCOCCOCCOCCOC)C(=O)N[C@@H](C)C(=O)NCC(=O)O)OC(=O)CCCCCCCCCCCCCCC`, for which the outcome in assay [1] and in assay [4] was inactive. The outcome in assay [2] and in assay [3] was Active.
Turning to `CCCCCCCCCCCCCCCC(=O)N[C@@H](CSC[C@@H](COC(=O)CCCCCCCCCCCCCCC)OC(=O)CCCCCCCCCCCCCCC)C(=O)N[C@@H](C)C(=O)NCC(=O)NCCOCCOCCOCCOCCOCCOCCOCCOCCOCCOCCOCCOCCOCCOCCOCCOCCOCCOCCOCCOCCOCCOCCOCCOCCOCCOCCOCCOCCOCCOCCOCCOCCOCCOCCOCCOCCOCCOCCOCCOCCOCCOCCOCCOCCOC`, the result in assay [1] and in assay [4] was inactive. Moreover, the result in assay [2] and in assay [3] was Active.
`CCCCCCCCCCCCCCCC(=O)OC[C@H](CSC[C@H](N)C(=O)N[C@@H](C)C(=O)NCC(=O)NCCSSCCNC(=O)CNC(=O)OCCOCCOCCOCCOCCOCCOCCOCCOCCOCCOCCOCCOCCOCCOCCOCCOCCOCCOCCOCCOCCOCCOCCOCCOCCOCCOCCOCCOCCOCCOCCOCCOCCOCCOCCOCCOCCOCCOCCOCCOCCOCCOCCOCCO)OC(=O)CCCCCCCCCCCCCCC`: the result in assay [1] and in assay [4] was inactive. The outcome in assay [2] and in assay [3] was Active.

The values above are taken from ChEMBL document CHEMBL1155412, “Novel powerful water-soluble lipid immunoadjuvants inducing mouse dendritic cell maturation and B cell proliferation using TLR2 pathway” (Bioorg Med Chem Lett, 2010).
